Compound activity from PubChem BioAssay.
Most compounds without a hit are left out; they make up all but 2.7% or so of the library.
MLL AF4-AF9 inh = MLL-AF4/AF9 protein interaction inhibition; P42568; 0.47% of 350,000 active; AID 651704; AlphaScreen, biotin-AF4 peptide binding to FLAG-AF9; inhibition, % at 10 µM;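 active means every replicate reaching a set inhibition limit, whatever the replicate mean, cut at about 25% in these data; inconclusive means mean inhibition reaches that limit but some replicates miss it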;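 further: 0% = plate neutral control median and 100% = total signal loss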
DENV2 CPE = inhibitors of DENV2 cytopathic effect; 1.7% of 350,000 active; DENV2-infected cells, cytopathic effect rescue, plate reader; AID 651640; CPE inhibition, % at 9.99 µM; in the data active means CPE inhibition above about 20%, passing the limit was not always enough; inconclusive means no clear call, values can overlap the other calls; tested in BHK-21 cells;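 further: 0% = median of neutral control wells and 100% = median of positive control wells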
SIRT5 inh = blocks human SIRT5 desuccinylation of peptide. AID 652115. 1.1% of 330,000 active. inhibition, % at 15 µM. Q9NXA8. Purified SirT5, succinyl-peptide AMC, trypsin-coupled fluorescence; in the data active means inhibition above about 15%; inconclusive means no clear call, values can overlap the other calls
Target sequence (Q9NXA8 whole entry, looked up): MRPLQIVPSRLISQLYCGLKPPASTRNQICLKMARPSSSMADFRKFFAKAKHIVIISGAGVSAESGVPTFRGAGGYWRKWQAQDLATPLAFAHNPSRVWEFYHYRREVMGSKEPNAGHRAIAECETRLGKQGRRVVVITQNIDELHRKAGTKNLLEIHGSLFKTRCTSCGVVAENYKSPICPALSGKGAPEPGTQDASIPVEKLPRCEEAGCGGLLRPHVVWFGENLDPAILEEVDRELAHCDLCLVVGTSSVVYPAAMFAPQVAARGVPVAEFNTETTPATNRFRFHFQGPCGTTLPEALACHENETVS
CaV13 ICDI inh = Primary screen for inhibitors of IQ motif and Ca2+-dependent inactivation inhibitor domain binding in CACNA1D, Förster resonance energy transfer in living cells, … | HEK cells, CFP/YFP FRET ICDI-IQ, plate reader, 10 min; percent FRET-ratio fall versus neutral wells | inhibition, % at 12.3 µM | 0.098% of 340,000 active;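 active means mean replicate inhibition of at least 30% and at least 1% of replicates passing that level; inconclusive means only one of the two criteria is met; inactive means neither criterion is met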;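 further: 0% = median of the neutral control wells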
S100A4 inh HTS = inhibitors of human S100A4 binding to myosin IIA peptide. AID 652163. S100A4/TAMRA-MyoIIA peptide fluorescence polarization. P26447. 0.14% of 360,000 active. inhibition, % at 10.7 µM;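 active means mean inhibition of at least 70% across replicates, with every replicate also reaching that level; inconclusive means mean inhibition reaches 70% but some replicates fall short; inactive means mean inhibition below 70%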
Target sequence (P26447 whole entry, looked up): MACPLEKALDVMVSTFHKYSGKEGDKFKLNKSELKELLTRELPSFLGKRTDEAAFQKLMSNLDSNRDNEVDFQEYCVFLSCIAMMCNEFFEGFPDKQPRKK
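Test system: S100A4 monomer protein. Medium: HEPES buffer with Ca2+, pH 7.2. Reagent: fluorescent myosin IIA peptide, 5 nM. Compound dosing: single-point compound testing. Timing: 5 min between mix addition and reading. Benchmarks: DMSO neutral and TFP positive wells.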
Active calls of the source: *.

COc1cccc(-c2ccc3c(c2)[C@@H]2[C@@H](CCN2C(=O)NC2CCCC2)[C@H](CO)N3C)c1 was read as MLL AF4-AF9 inh 26*, DENV2 CPE -17 and S100A4 inh HTS 11.
CCCCN(C=O)c1c(CC)nc2ccc(C(=O)N3CCCCC3)cn12 was read as MLL AF4-AF9 inh -5, DENV2 CPE -1, SIRT5 inh 44*, CaV13 ICDI inh -17 and S100A4 inh HTS 10.
Screening COc1ccccc1OCc1ccc(C(=O)N(C)C)o1 returned CaV13 ICDI inh -5.
COc1ccccc1S(=O)(=O)N[C@@H]1CC[C@@H](CCn2cc(C3CCCC3)nn2)O[C@H]1CO was read as MLL AF4-AF9 inh 2, DENV2 CPE -10, SIRT5 inh 6 and S100A4 inh HTS 5.
Screening Cc1noc(C)c1S(=O)(=O)Nc1cccc2c1O[C@H](CN(C)C(=O)NC(C)C)[C@H](C)CN([C@H](C)CO)C2=O returned MLL AF4-AF9 inh -2, DENV2 CPE 3, SIRT5 inh 0 and S100A4 inh HTS -5.
For C[C@@H]1CCCCO[C@@H](CN(C)C(=O)Nc2ccc3c(c2)OCO3)[C@H](C)CN([C@H](C)CO)C(=O)c2cc(NS(=O)(=O)c3ccc(Cl)cc3)ccc2O1 the results were MLL AF4-AF9 inh -3, DENV2 CPE 6, SIRT5 inh 4 and S100A4 inh HTS -1.
CN1C(=O)c2cc(NC(=O)C3CCCC3)ccc2OC[C@@H]2O[C@H](CC(=O)NCCc3ccncc3)CC[C@H]21 was read as MLL AF4-AF9 inh 3, DENV2 CPE inconclusive, SIRT5 inh 1 and S100A4 inh HTS 2.
For Cc1cccc(S(=O)(=O)N2CCCCN3[C@H](CO)[C@H](c4ccc(-c5cccnc5)cc4)[C@@H]3C2)c1 the results were MLL AF4-AF9 inh -2, DENV2 CPE 47*, SIRT5 inh 6 and S100A4 inh HTS -4.
For Cc1cccc(NC(=O)CN2CCN(C(=O)c3cc(C4CC4)nn3-c3ccccc3)CC2)c1C the results were MLL AF4-AF9 inh -4, DENV2 CPE 62*, SIRT5 inh 3, CaV13 ICDI inh -15 and S100A4 inh HTS -6.
Screening Cc1noc(C)c1NC(=O)N[C@@H]1CC[C@H](CCNC(=O)C2CCOCC2)O[C@@H]1CO returned MLL AF4-AF9 inh -14, DENV2 CPE -4, SIRT5 inh -53 and S100A4 inh HTS 98*.
Screening C[C@H](CO)N1C[C@H](C)[C@@H](CN(C)S(=O)(=O)c2ccccc2)Oc2ccc(NC(=O)CCCN(C)C)cc2C1=O returned MLL AF4-AF9 inh 3, DENV2 CPE 5, SIRT5 inh -3 and S100A4 inh HTS 6.
Screening C[C@H](CO)N1C[C@H](C)[C@@H](CN(C)C(=O)C2CCCCC2)OCCCC[C@H](C)Oc2ccc(NC(=O)Nc3ccc4c(c3)OCO4)cc2C1=O returned MLL AF4-AF9 inh 6, DENV2 CPE -8, SIRT5 inh 16* and S100A4 inh HTS -8.
CC1=C(C(=O)N(C)C)CC(CC(=O)NCC2CCCCC2)C(=O)N1CCCN1CCCC1=O (configuration not stated) was read as MLL AF4-AF9 inh 0, DENV2 CPE -4, SIRT5 inh 4, CaV13 ICDI inh -4 and S100A4 inh HTS 1.
COc1ccc(NC(=O)N(C)C[C@@H]2Oc3cc(-c4ccc(C)cc4)ccc3S(=O)(=O)N([C@@H](C)CO)C[C@@H]2C)cc1 was read as MLL AF4-AF9 inh 4, DENV2 CPE 4, SIRT5 inh 2 and S100A4 inh HTS -4.
For O=S(=O)(NCc1ccc(F)cc1)c1ccccc1Br the results were MLL AF4-AF9 inh -1, DENV2 CPE 31*, CaV13 ICDI inh -6 and S100A4 inh HTS 0.
`Cc1cc(OCC(=O)N2CCC(C(N)=O)CC2)c2c(C)cc(=O)oc2c1` gave MLL AF4-AF9 inh 0, DENV2 CPE -6, SIRT5 inh -4 and S100A4 inh HTS -12.
Screening O=C(c1ccncc1)N1C[C@H]2[C@@H](c3ccccc31)[C@@H](CO)N2Cc1ccccc1F returned MLL AF4-AF9 inh -3, DENV2 CPE 5, SIRT5 inh -5 and S100A4 inh HTS -16.
Screening C[C@@H]1CCCCO[C@@H](CN(C)C(=O)Nc2ccc(F)cc2)[C@H](C)CN([C@H](C)CO)C(=O)c2cc(NS(=O)(=O)c3cccs3)ccc2O1 returned MLL AF4-AF9 inh -2, DENV2 CPE -12, SIRT5 inh 7 and S100A4 inh HTS -11.
O=C(Cc1ccc(NC(=O)C2CCCN(C(=O)c3ccccc3)C2)cc1)Nc1cccc(C(=O)N2CCCC2)c1 (configuration not stated) was read as MLL AF4-AF9 inh -1, DENV2 CPE -7, CaV13 ICDI inh -11 and S100A4 inh HTS 0.
`CC(C)CC#Cc1ccc2c(c1)O[C@@H](CN(C)C)[C@@H](C)CN([C@@H](C)CO)S2(=O)=O` gave MLL AF4-AF9 inh 3, DENV2 CPE 27*, SIRT5 inh 6 and S100A4 inh HTS 16.
Screening O=C(c1cccnc1)N1CC(=O)N2[C@H](CO)[C@@H](c3ccc(C#CCC4CCCC4)cc3)[C@H]2C1 returned MLL AF4-AF9 inh 10, DENV2 CPE 9, SIRT5 inh 5 and S100A4 inh HTS 6.
`CCOc1ccc(N(CC(=O)NC2CCCC(C)C2C)S(=O)(=O)c2c(C)noc2C)cc1` (configuration not stated) gave MLL AF4-AF9 inh 6, DENV2 CPE 26*, CaV13 ICDI inh -12 and S100A4 inh HTS 3.
Screening COc1cccc(S(=O)(=O)N(C)C[C@@H]2Oc3cc(C4=CCCC4)ccc3S(=O)(=O)N([C@H](C)CO)C[C@H]2C)c1 returned MLL AF4-AF9 inh 0, DENV2 CPE 55*, SIRT5 inh 23* and S100A4 inh HTS -6.
COc1ccc2c3c(n(C)c2c1)[C@H](CO)N(Cc1ccc(Cl)cc1)CC31CN(CC2CC2)C1 was read as MLL AF4-AF9 inh -1 and DENV2 CPE 8.
Screening CCCCn1c(-c2csc(C(C)C)c2)n[nH]c1=S returned MLL AF4-AF9 inh -3, DENV2 CPE 15, SIRT5 inh 17*, CaV13 ICDI inh -1 and S100A4 inh HTS -3.
